Source: PubChem
LYPLA1 counter: blocks human lysophospholipase 1, a PME1 counter-screen. O75608. recombinant LYPLA1, FP-Rh probe fluorescence polarization. inhibition, % at 5.9 µM. 320,000 compounds, 0.16% hits. AID 2174;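 active = inhibition above the mean of all tested compounds plus 3 SD, set per campaign, cut at about 14% in these data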;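 note: inhibitors block serine hydrolase probe labeling of LYPLA1 so polarization falls; 0% = enzyme with DMSO and 100% = wells lacking LYPLA1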
procasp3 activ: activates human procaspase-3 | recombinant procaspase-3 D3A, Ac-DEVD-pNA absorbance 405 nm | activation, % at 8.5 µM | 330,000 compounds, 0.11% hits;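 active = activation above the mean of all tested compounds plus 3 SD, cut at about 21% in these data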;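 note: 0% = DMSO alone and 100% = DMSO wells spiked with extra 5 µM PC-3 D3A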
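Assay system: Procaspase-3 D3A mutant, all three cleavage aspartates alanine. Buffer or medium: Zinc-free HEPES saline buffer with Triton X-100. Times: 1 h compound preincubation, 2 h substrate hydrolysis at 25 °C. Measured by: 405 nm absorbance of p-nitroaniline, reads at 0 and 120 min. Read-out basis: percent activation relative to control range. Replicates: singlicate.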
PREPL inh: inhibits the human prolyl oligopeptidase-like enzyme; Q4J6C6; recombinant PREPL, fluorescence polarization activity-based probe; inhibition, % at 5.96 µM; 320,000 compounds, 0.68% hits; AID 2751; in the data active = inhibition above about 43%;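 note: 0% = enzyme with DMSO and 100% = wells lacking enzyme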
LYPLA2 counter: counter-screen for PME1 inhibitors: inhibitors of human LYPLA2; recombinant LYPLA2, FP-Rh probe fluorescence polarization; inhibition, % at 5.9 µM; 320,000 compounds, 0.38% hits; AID 2177;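 active = inhibition above the screen-wide mean plus 3 SD, limit set per campaign, cut at about 26% in these data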;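 note: 0% = LYPLA2 with DMSO and 100% = wells lacking LYPLA2 enzyme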
procasp7 counter: counter-screen for procaspase-3 activators: activators of human procaspase-7 | recombinant procaspase-7, Ac-DEVD-pNA absorbance 405 nm; D23A/D198A/D206A triple mutant, cannot self-cleave; scale: DMSO 0, 5 µM enzyme 100 | AID 463210 | 330,000 compounds, 0.093% hits | activation, % at 8.5 µM;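 active = percent activation above the screen-wide mean plus 3 SD, cut at about 25% in these data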
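System: Procaspase-7 triple mutant (PC-7 D3A); measure: % activation from two-timepoint absorbance difference, scaled to controls; times: 1 h compound preincubation, 2 h substrate cleavage, 25 °C; also added: Ac-DEVD-pNA substrate, 400 µM as added; measured by: Epi-absorbance of released pNA at 405 nm, two timepoints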
procasp7 triplic: activates human procaspase-7, counter-screen for procaspase-3 activators. shares compounds with procasp3 activ. 210 tested, under 10 active. recombinant procaspase-7, Ac-DEVD-pNA absorbance; asp23/198/206-to-Ala mutant, cannot self-cleave. activation, % at 8.5 µM;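 active = mean activation above a set limit taken from an earlier procaspase-7 screen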;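 note: 0% = DMSO wells and 100% = DMSO plus 5 µM procaspase-7 enzyme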
proCasp3 confirm: confirmation of human procaspase-3 activators. shares compounds with procasp3 activ. recombinant PC-3 D3A, Ac-DEVD-pNA absorbance 405 nm; 100% is higher-enzyme control. activation, % at 8.5 µM. 210 compounds, 10% hits. AID 488954;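 active = mean activation above a set limit carried over from the earlier primary screen, cut at about 22% in these data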
An asterisk follows results filed as active. A selection: hits, their analogues and other compounds. The true share with any hit is near 1.1%.

`COC(=O)c1ccccc1NCc1cc(=O)oc2cc(O)c(O)cc12` gave LYPLA1 counter -5, procasp3 activ 53*, PREPL inh 16, LYPLA2 counter 4, procasp7 counter 18, procasp7 triplic 10 and proCasp3 confirm 53*.
`Cc1ccc(S(=O)(=O)c2cc3ccccc3nc2N)cc1` gave LYPLA1 counter -1, procasp3 activ 24*, PREPL inh -7, LYPLA2 counter 8, procasp7 counter 2, procasp7 triplic 7 and proCasp3 confirm -1.
`COc1ccc(NC2CCCN(C(=O)c3ccccc3C(F)(F)F)C2)cc1` (stereo not drawn) gave LYPLA1 counter 0, procasp3 activ -4, PREPL inh -1, LYPLA2 counter 1 and procasp7 counter -9.
Cc1cc2nc(-c3ccccc3)cc(=O)n2[nH]1 was read as LYPLA1 counter 2, procasp3 activ 23*, PREPL inh -1, LYPLA2 counter 1, procasp7 counter 3, procasp7 triplic 0 and proCasp3 confirm 3.
Screening COCCn1c(N)c(C(=O)NCc2cccs2)c2nc3ccccc3nc21 returned LYPLA1 counter -3, procasp3 activ 64*, PREPL inh 21, LYPLA2 counter 1, procasp7 counter -1, procasp7 triplic -21 and proCasp3 confirm -16.
`Cc1cccc(NC(=O)CSc2nnc(-c3cc(C)[nH]n3)n2N)c1` gave LYPLA1 counter -2, procasp3 activ 7, PREPL inh 1, LYPLA2 counter -4 and procasp7 counter 9.
For O=C(NC1CCCCC1)c1ccc(CS(=O)Cc2ccc(Cl)cc2)o1 (stereo not drawn) the results were LYPLA1 counter 1, procasp3 activ 5, PREPL inh 9, LYPLA2 counter 3 and procasp7 counter 6.
Screening Cc1c(C#N)c(=O)oc2ccc3ccccc3c12 returned LYPLA1 counter 3, procasp3 activ 26*, PREPL inh 7, LYPLA2 counter -2, procasp7 counter 19, procasp7 triplic -22 and proCasp3 confirm -12.
For COc1cc(Cl)ccc1OCc1cc(C(=O)N(C)C2CC(C)(C)NC(C)(C)C2)no1 the results were LYPLA1 counter -1, procasp3 activ 2, PREPL inh 24, LYPLA2 counter -2 and procasp7 counter 4.
`O=C(NCC(c1ccccc1Cl)N1CCCC1)C1CCN(C(=O)Nc2ccccc2)CC1` (stereo not drawn) gave LYPLA1 counter 1, procasp3 activ 5, PREPL inh 0, LYPLA2 counter 6 and procasp7 counter -1.
Screening CNC(=O)c1c(NC(=O)c2cccc(C)c2)sc2c1CCC2 returned LYPLA1 counter 2, procasp3 activ 29*, PREPL inh 15, LYPLA2 counter -5, procasp7 counter -226, procasp7 triplic -3 and proCasp3 confirm -2.
`CCN(CC)c1ccc(/C=N/NC(=S)NCc2ccco2)cc1` gave LYPLA1 counter 2, procasp3 activ 27*, PREPL inh 38, LYPLA2 counter -1, procasp7 counter 14, procasp7 triplic 2 and proCasp3 confirm 31*.
`Cc1sc2ncnc(SCC(=O)Nc3ccc(S(=O)(=O)N4CCOCC4)cc3)c2c1C` gave procasp3 activ 23*, PREPL inh -6, procasp7 counter 4, procasp7 triplic 0 and proCasp3 confirm 2.
For CCCCN(C(=O)CSCC(=O)Nc1cccc(C)c1)c1c(N)n(Cc2ccccc2)c(=O)[nH]c1=O the results were LYPLA1 counter 2, procasp3 activ 24*, PREPL inh -1, LYPLA2 counter 2, procasp7 counter 2, procasp7 triplic 1 and proCasp3 confirm 3.
For CCc1ccc(N2CC(C(=O)OCc3nc4ccsc4c(=O)[nH]3)CC2=O)cc1 (stereo not drawn) the results were LYPLA1 counter 0, procasp3 activ 4, PREPL inh 9, LYPLA2 counter 8 and procasp7 counter 3.
